# In ChEMBL document CHEMBL4689842, “EUbOPEN Chemogenomics Library wave 1” (2021):
# Key:
# Assay type in all cases: toxicity, cell-based
# [1] = system: U2OS; test: Incucyte cell viability with U2OS; conditions: human, 10 µM, compound concentration 10 uM; further: filed as whole numbers so only -1 and 0 and 1 occur
# [2] = system: Fibroblast; test: Multiplex assay against human fibroblast
# Summary of the method: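 Live cells were stained at seeding with Hoechst33342, BioTracker Green Microtubule Cytoskeleton Dye, MitoTracker Red and Annexin V Alexa Fluor 680. Following compound addition, they were imaged on a CQ1 microscope at 37°C and 5% CO2 and gated by CellPathfinder machine learning into Hoechst high-intensity objects or normal cells, with normal cells split into healthy, pyknosed or fragmented nuclei and pyknosed cells into mitotic or apoptotic. Tubulin, mitochondrial-mass and membrane-permeability phenotypes are per cents of healthy-nucleus cells.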
# [3] = system: HEK-293T; test: Incucyte cell viability with HEK293T; conditions: human, 10 µM, compound concentration 10 uM; further: filed as whole numbers so only -1 and 0 and 1 occur
# [4] = system: Fibroblast; test: Incucyte cell viability with human fibroblast; conditions: 10 µM, compound concentration 10 uM; further: filed as whole numbers so only -1 and 0 and 1 occur
# [5] = 0 h, replicate number 1, timepoint 0 hours
# [6] = 6 h, replicate number 1, timepoint 6 hours
# [7] = 12 h, replicate number 1, timepoint 12 hours
# [8] = 18 h, replicate number 1, timepoint 18 hours
# [9] = 24 h, replicate number 1, timepoint 24 hours
# [10] = 12 h, 1 µM, compound concentration 1 uM, replicate 1
# [11] = 12 h, 1 µM, compound concentration 1 uM, replicate 2
# [12] = 12 h, 10 µM, compound concentration 10 uM, replicate 1
# [13] = 12 h, 10 µM, compound concentration 10 uM, replicate 2
# [14] = 24 h, 1 µM, compound concentration 1 uM, replicate 1
# [15] = 24 h, 1 µM, compound concentration 1 uM, replicate 2
# [16] = 24 h, 10 µM, compound concentration 10 uM, replicate 1
# [17] = 24 h, 10 µM, compound concentration 10 uM, replicate 2
compound,measurement,setting,value
Cl.Cl.NC1(c2ccc(-c3nc4ccn5c(=O)[nH]nc5c4cc3-c3ccccc3)cc2)CCC1,Growth Rate,[1]; [5],0
same,Growth Rate,[1]; [6],1
same,Growth Rate,[1]; [7],1
same,Growth Rate,[1]; [8],1
same,Growth Rate,[1]; [9],1
same,Population Apoptotic (%),[2]; [10],71%
same,Population Fragmented Nuclei (%),[2]; [10],35%
same,Population Healthy Nuclei (%),[2]; [10],48%
same,Population Hoechst High Intensity Objects (%),[2]; [10],42%
same,Population Membrane Permeable-Phenotype (%),[2]; [10],4%
same,Population Mitotic Cells (%),[2]; [10],28%
same,Population Normal (%),[2]; [10],57%
same,Population Pyknosed Nuclei (%),[2]; [10],15%
same,Population Tubulin-Different-Phenotype (%),[2]; [10],6%
same,Total Cell Count,[2]; [10],437
same,Population Apoptotic (%),[2]; [11],87%
same,Population Fragmented Nuclei (%),[2]; [11],55%
same,Population Healthy Nuclei (%),[2]; [11],35%
same,Population Hoechst High Intensity Objects (%),[2]; [11],45%
same,Population Membrane Permeable-Phenotype (%),[2]; [11],19%
same,Population Mitochondria Different-Phenotype (%),[2]; [11],0%
same,Population Mitotic Cells (%),[2]; [11],12%
same,Population Normal (%),[2]; [11],54%
same,Population Pyknosed Nuclei (%),[2]; [11],9%
same,Population Tubulin-Different-Phenotype (%),[2]; [11],16%
same,Total Cell Count,[2]; [11],161
same,Population Apoptotic (%),[2]; [12],37%
same,Population Fragmented Nuclei (%),[2]; [12],19%
same,Population Healthy Nuclei (%),[2]; [12],38%
same,Population Hoechst High Intensity Objects (%),[2]; [12],49%
same,Population Membrane Permeable-Phenotype (%),[2]; [12],7%
same,Population Mitochondria Different-Phenotype (%),[2]; [12],4%
same,Population Mitotic Cells (%),[2]; [12],62%
same,Population Normal (%),[2]; [12],50%
same,Population Pyknosed Nuclei (%),[2]; [12],41%
same,Population Tubulin-Different-Phenotype (%),[2]; [12],42%
same,Total Cell Count,[2]; [12],610
same,Population Apoptotic (%),[2]; [13],80%
same,Population Fragmented Nuclei (%),[2]; [13],71%
same,Population Healthy Nuclei (%),[2]; [13],14%
same,Population Hoechst High Intensity Objects (%),[2]; [13],69%
same,Population Membrane Permeable-Phenotype (%),[2]; [13],0%
same,Population Mitochondria Different-Phenotype (%),[2]; [13],40%
same,Population Mitotic Cells (%),[2]; [13],20%
same,Population Normal (%),[2]; [13],30%
same,Population Pyknosed Nuclei (%),[2]; [13],14%
same,Population Tubulin-Different-Phenotype (%),[2]; [13],20%
same,Total Cell Count,[2]; [13],114
same,Population Apoptotic (%),[2]; [14],45%
same,Population Fragmented Nuclei (%),[2]; [14],33%
same,Population Healthy Nuclei (%),[2]; [14],51%
same,Population Hoechst High Intensity Objects (%),[2]; [14],49%
same,Population Membrane Permeable-Phenotype (%),[2]; [14],1%
same,Population Mitochondria Different-Phenotype (%),[2]; [14],1%
same,Population Mitotic Cells (%),[2]; [14],54%
same,Population Normal (%),[2]; [14],50%
same,Population Pyknosed Nuclei (%),[2]; [14],15%
same,Population Tubulin-Different-Phenotype (%),[2]; [14],9%
same,Total Cell Count,[2]; [14],428
same,Population Apoptotic (%),[2]; [15],57%
same,Population Fragmented Nuclei (%),[2]; [15],57%
same,Population Healthy Nuclei (%),[2]; [15],32%
same,Population Hoechst High Intensity Objects (%),[2]; [15],51%
same,Population Membrane Permeable-Phenotype (%),[2]; [15],8%
same,Population Mitochondria Different-Phenotype (%),[2]; [15],0%
same,Population Mitotic Cells (%),[2]; [15],42%
same,Population Normal (%),[2]; [15],48%
same,Population Pyknosed Nuclei (%),[2]; [15],9%
same,Population Tubulin-Different-Phenotype (%),[2]; [15],16%
same,Total Cell Count,[2]; [15],157
same,Population Apoptotic (%),[2]; [16],24%
same,Population Fragmented Nuclei (%),[2]; [16],17%
same,Population Healthy Nuclei (%),[2]; [16],38%
same,Population Hoechst High Intensity Objects (%),[2]; [16],53%
same,Population Membrane Permeable-Phenotype (%),[2]; [16],5%
same,Population Mitochondria Different-Phenotype (%),[2]; [16],10%
same,Population Mitotic Cells (%),[2]; [16],75%
same,Population Normal (%),[2]; [16],46%
same,Population Pyknosed Nuclei (%),[2]; [16],44%
same,Population Tubulin-Different-Phenotype (%),[2]; [16],42%
same,Total Cell Count,[2]; [16],622
same,Population Apoptotic (%),[2]; [17],83%
same,Population Fragmented Nuclei (%),[2]; [17],70%
same,Population Healthy Nuclei (%),[2]; [17],14%
same,Population Hoechst High Intensity Objects (%),[2]; [17],57%
same,Population Membrane Permeable-Phenotype (%),[2]; [17],50%
same,Population Mitochondria Different-Phenotype (%),[2]; [17],33%
same,Population Mitotic Cells (%),[2]; [17],16%
same,Population Normal (%),[2]; [17],42%
same,Population Pyknosed Nuclei (%),[2]; [17],14%
same,Population Tubulin-Different-Phenotype (%),[2]; [17],16%
same,Total Cell Count,[2]; [17],97
same,Growth Rate,[3]; [6],0
same,Growth Rate,[3]; [7],0
same,Growth Rate,[3]; [8],0
same,Growth Rate,[3]; [9],0
same,Growth Rate,[4]; [6],0
same,Growth Rate,[4]; [7],0
same,Growth Rate,[4]; [8],0
same,Growth Rate,[4]; [9],0
N#Cc1cnc(Nc2cc(NC[C@H]3CNCCO3)c(C(F)(F)F)cn2)cn1 [SRA-737],Growth Rate,[1]; [5],1
same,Growth Rate,"[1]; 0 h, replicate number 2, timepoint 0 hours",0
same,Growth Rate,[1]; [6],0
same,Growth Rate,[1]; [7],0
same,Growth Rate,[1]; [8],0
same,Growth Rate,[1]; [9],0
same,Population Apoptotic (%),[2]; [10],65%
same,Population Fragmented Nuclei (%),[2]; [10],23%
same,Population Healthy Nuclei (%),[2]; [10],59%
same,Population Hoechst High Intensity Objects (%),[2]; [10],13%
same,Population Membrane Permeable-Phenotype (%),[2]; [10],9%
same,Population Mitochondria Different-Phenotype (%),[2]; [10],1%
same,Population Mitotic Cells (%),[2]; [10],34%
same,Population Normal (%),[2]; [10],86%
same,Population Tubulin-Different-Phenotype (%),[2]; [10],4%
same,Total Cell Count,[2]; [10],196
same,Population Apoptotic (%),[2]; [11],37%
same,Population Fragmented Nuclei (%),[2]; [11],60%
same,Population Healthy Nuclei (%),[2]; [11],21%
same,Population Hoechst High Intensity Objects (%),[2]; [11],35%
same,Population Membrane Permeable-Phenotype (%),[2]; [11],10%
same,Population Mitochondria Different-Phenotype (%),[2]; [11],0%
same,Population Mitotic Cells (%),[2]; [11],62%
same,Population Normal (%),[2]; [11],64%
same,Population Pyknosed Nuclei (%),[2]; [11],17%
same,Population Tubulin-Different-Phenotype (%),[2]; [11],0%
same,Total Cell Count,[2]; [11],71
same,Population Apoptotic (%),[2]; [12],69%
same,Population Fragmented Nuclei (%),[2]; [12],33%
same,Population Healthy Nuclei (%),[2]; [12],53%
same,Population Hoechst High Intensity Objects (%),[2]; [12],12%
same,Population Membrane Permeable-Phenotype (%),[2]; [12],11%
same,Population Mitochondria Different-Phenotype (%),[2]; [12],1%
same,Population Mitotic Cells (%),[2]; [12],30%
same,Population Normal (%),[2]; [12],87%
same,Population Pyknosed Nuclei (%),[2]; [12],13%
same,Population Tubulin-Different-Phenotype (%),[2]; [12],8%
same,Total Cell Count,[2]; [12],288
same,Population Apoptotic (%),[2]; [13],28%
same,Population Fragmented Nuclei (%),[2]; [13],58%
same,Population Healthy Nuclei (%),[2]; [13],28%
same,Population Hoechst High Intensity Objects (%),[2]; [13],34%
same,Population Membrane Permeable-Phenotype (%),[2]; [13],7%
same,Population Mitochondria Different-Phenotype (%),[2]; [13],35%
same,Population Mitotic Cells (%),[2]; [13],71%
same,Population Normal (%),[2]; [13],65%
same,Population Pyknosed Nuclei (%),[2]; [13],14%
same,Population Tubulin-Different-Phenotype (%),[2]; [13],21%
same,Total Cell Count,[2]; [13],76
same,Population Apoptotic (%),[2]; [14],50%
same,Population Fragmented Nuclei (%),[2]; [14],31%
same,Population Healthy Nuclei (%),[2]; [14],56%
same,Population Hoechst High Intensity Objects (%),[2]; [14],9%
same,Population Membrane Permeable-Phenotype (%),[2]; [14],7%
same,Population Mitochondria Different-Phenotype (%),[2]; [14],2%
same,Population Mitotic Cells (%),[2]; [14],50%
same,Population Normal (%),[2]; [14],90%
same,Population Pyknosed Nuclei (%),[2]; [14],11%
same,Population Tubulin-Different-Phenotype (%),[2]; [14],1%
same,Total Cell Count,[2]; [14],205
same,Population Apoptotic (%),[2]; [15],42%
same,Population Fragmented Nuclei (%),[2]; [15],63%
same,Population Healthy Nuclei (%),[2]; [15],22%
same,Population Hoechst High Intensity Objects (%),[2]; [15],24%
same,Population Membrane Permeable-Phenotype (%),[2]; [15],9%
same,Population Mitochondria Different-Phenotype (%),[2]; [15],9%
same,Population Mitotic Cells (%),[2]; [15],57%
same,Population Normal (%),[2]; [15],75%
same,Population Pyknosed Nuclei (%),[2]; [15],14%
same,Population Tubulin-Different-Phenotype (%),[2]; [15],18%
same,Total Cell Count,[2]; [15],65
same,Population Apoptotic (%),[2]; [16],71%
same,Population Fragmented Nuclei (%),[2]; [16],41%
same,Population Healthy Nuclei (%),[2]; [16],48%
same,Population Hoechst High Intensity Objects (%),[2]; [16],18%
same,Population Membrane Permeable-Phenotype (%),[2]; [16],9%
same,Population Mitochondria Different-Phenotype (%),[2]; [16],2%
same,Population Mitotic Cells (%),[2]; [16],28%
same,Population Normal (%),[2]; [16],81%
same,Population Pyknosed Nuclei (%),[2]; [16],10%
same,Population Tubulin-Different-Phenotype (%),[2]; [16],15%
same,Total Cell Count,[2]; [16],342
same,Population Apoptotic (%),[2]; [17],28%
same,Population Fragmented Nuclei (%),[2]; [17],59%
same,Population Healthy Nuclei (%),[2]; [17],26%
same,Population Hoechst High Intensity Objects (%),[2]; [17],27%
same,Population Membrane Permeable-Phenotype (%),[2]; [17],15%
same,Population Mitochondria Different-Phenotype (%),[2]; [17],30%
same,Population Mitotic Cells (%),[2]; [17],71%
same,Population Normal (%),[2]; [17],72%
same,Population Pyknosed Nuclei (%),[2]; [17],14%
same,Population Tubulin-Different-Phenotype (%),[2]; [17],30%
same,Total Cell Count,[2]; [17],68
same,Growth Rate,[3]; [5],0
same,Growth Rate,[3]; [6],0
same,Growth Rate,[3]; [7],0
same,Growth Rate,[3]; [8],0
same,Growth Rate,[3]; [9],0
same,Growth Rate,[4]; [5],0
same,Growth Rate,[4]; [6],1
same,Growth Rate,[4]; [7],1
same,Growth Rate,[4]; [8],1
same,Growth Rate,[4]; [9],0
same,Growth Rate,"[4]; 24 h, replicate number 2, timepoint 24 hours",1
